Experimental findings from ChEMBL document CHEMBL2401701, “Notable difference in anti-HIV activity of integrase inhibitors as a consequence of geometric and enantiomeric configurations” (Bioorg Med Chem Lett, 2013) are described below.

SMILES strings stand for the structures. pEC50, pIC50: −log10 of the molar value. Active and inactive are the calls of the source. The calls are words filed in the database; no cut-off is given here.

Data set [1] deals with Human immunodeficiency virus type 1 integrase (Human immunodeficiency virus 1) (UniProt Q7ZJM1). Nature of the data set: (§1) Inhibition of HIV-1 integrase strand transfer activity after 1 hr by ELISA. In outline:
(§2)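 DNA substrate (20 nM final), serially diluted compound, and recombinant HIV-1 integrase were combined in 20 mM HEPES pH 7.5, 10 mM MgCl₂, 5% PEG, 0.1 mg/mL BSA, 5 mM DTT. The mix was moved to streptavidin plates for 1 h at room temperature, then washed with NaOH/NaCl/EDTA and Tris-EDTA. Detection antibody was applied for 1 h at 37 °C, followed by TMB for 10 min and absorbance at 450 nm.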
On the technique in general: An ELISA detects its analyte on a solid surface through an enzyme-linked reagent.

Data set [2] is described as follows: Cytotoxicity against human MAGI cells by MTS assay. The data set is classed as cell-based. In general terms: Tetrazolium dyes change colour on reduction, which living cells bring about.
The test system of data set [3] is Human immunodeficiency virus 1. Nature of the data set: Antiviral activity against Human immunodeficiency virus 1 NL4-3 infected in human MAGI cells after 6 days by beta-galactosidase reporter gene assay. The class given is functional, organism-based. As to conditions: Human immunodeficiency virus 1, NL4-3, MAGI, 144 h. The essentials:
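MAGI cells carrying an LTR-β-galactosidase reporter were infected with HIV-1 in the presence of compound. After 6 days post-infection, cells were lysed and β-galactosidase activity was read by chemiluminescence. Values are means of three determinations.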
A general note: A reporter such as luciferase makes a cellular process visible.

In data set [4] the target is Human immunodeficiency virus type 1 integrase (Human immunodeficiency virus 1, UniProt Q7ZJM1). The data set is described as §1. In outline: as §2
Data set [5] has as its system Liver microsomes. Nature of the data set: Metabolic stability in human liver microsomes assessed as retention time of metabolite at 50 uM by HPLC-UV analysis. The data set is classed as ADME, Microsome. The essentials: (§3)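 Pooled mixed-gender human liver microsomes (0.5 mg/mL protein) were incubated with 2 mM NADPH, 0.5 U/mL G-6-P-DH, 5 mM MgCl₂ and 5 mM G-6-P in 100 mM potassium phosphate pH 7.4. After 3 min preincubation at 37 °C, NADPH was added to start the reaction, which ran 60 min. Samples taken at 0, 15, 30, 45 and 60 min were quenched with ice-cold acetonitrile, then run on reversed-phase C18 HPLC (phosphate pH 6.5/acetonitrile gradient) with UV at 360 nm. Data are mean ± SD of three.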

In data set [6] the target is T1, CYP2D6 (Homo sapiens, UniProt P10635). Nature of the data set: Activity at CYP2D6 in human liver microsomes using dextromethorphan as substrate at 50 uM preincubated for 3 mins prior to NADPH addition by HPLC-UV analysis relative to control. The class given is ADME, Microsome. The settings on record: probe dextromethorphan, read-out: Activity. In outline: (§4)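 Pooled mixed-gender human liver microsomes in 100 mM potassium phosphate (pH 7.4) with 5 mM MgCl₂, probe substrate at its Km-based level, and test compound. Final volume 100 µL. Preincubated 3 min at 37 °C, then started with 2 mM NADPH (final). Metabolite was read by HPLC-UV: 6β-hydroxytestosterone at 254 nm, 4-hydroxytriazolam at 260 nm, dextrorphan at 278 nm. Activity is given as % of control (100%), mean ± SD of three.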

Data set [7] concerns the target T1, CYP2D6. Nature of the data set: Activity at CYP2D6 in human liver microsomes using dextromethorphan as substrate at 25 uM preincubated for 3 mins prior to NADPH addition by HPLC-UV analysis relative to control. The settings on record: probe dextromethorphan, read-out: Activity. The data set is classed as ADME, Microsome. In outline:
as §4

The target of data set [8] is T1, CYP2D6. Nature of the data set: Activity at CYP2D6 in human liver microsomes using dextromethorphan as substrate at 12.5 uM preincubated for 3 mins prior to NADPH addition by HPLC-UV analysis relative to control. As to conditions: probe dextromethorphan, read-out: Activity. The data set is classed as ADME, Microsome. In outline:
as §4

The target in data set [9] is T2, CYP3A4 (Homo sapiens, UniProt P08684). Nature of the data set: Activity at CYP3A4 in human liver microsomes using triazolam as substrate at 50 uM preincubated for 3 mins prior to NADPH addition by HPLC-UV analysis relative to control. The class given is ADME, Microsome. The settings on record: probe triazolam, read-out: Activity. In outline: as §4
Data set [10] concerns the target T2, CYP3A4. Nature of the data set: Activity at CYP3A4 in human liver microsomes using triazolam as substrate at 25 uM preincubated for 3 mins prior to NADPH addition by HPLC-UV analysis relative to control. The class given is ADME, Microsome. As to conditions: probe triazolam, read-out: Activity. The essentials: as §4
Data set [11] deals with T2, CYP3A4. Nature of the data set: Activity at CYP3A4 in human liver microsomes using triazolam as substrate at 12.5 uM preincubated for 3 mins prior to NADPH addition by HPLC-UV analysis relative to control. As to conditions: probe triazolam, read-out: Activity. The data set is classed as ADME, Microsome. In outline:
as §4

In data set [12] the target is T2, CYP3A4. Nature of the data set: Activity at CYP3A4 in human liver microsomes using testosterone as substrate at 25 uM preincubated for 3 mins prior to NADPH addition by HPLC-UV analysis relative to control. As to conditions: probe testosterone, read-out: Activity. The class given is ADME, Microsome. In outline:
as §4

A short description of data set [13]: Half life in human liver microsomes at 50 uM preincubated for 3 mins prior to NADPH addition measured after 60 mins by HPLC analysis. The data set is classed as ADME, Microsome. The essentials:
as §3

Data set [14] deals with T2, CYP3A4. Nature of the data set: Activity at CYP3A4 in human liver microsomes using testosterone as substrate at 12.5 uM preincubated for 3 mins prior to NADPH addition by HPLC-UV analysis relative to control. The class given is ADME, Microsome. As to conditions: probe testosterone, read-out: Activity. The essentials:
as §4

Data set [15] deals with Liver microsomes. Nature of the data set: Metabolic stability in human liver microsomes assessed as retention time of parent compound at 50 uM by HPLC-UV analysis. The data set is classed as ADME, Microsome. The essentials: as §3

T2 sequence (P08684 whole entry): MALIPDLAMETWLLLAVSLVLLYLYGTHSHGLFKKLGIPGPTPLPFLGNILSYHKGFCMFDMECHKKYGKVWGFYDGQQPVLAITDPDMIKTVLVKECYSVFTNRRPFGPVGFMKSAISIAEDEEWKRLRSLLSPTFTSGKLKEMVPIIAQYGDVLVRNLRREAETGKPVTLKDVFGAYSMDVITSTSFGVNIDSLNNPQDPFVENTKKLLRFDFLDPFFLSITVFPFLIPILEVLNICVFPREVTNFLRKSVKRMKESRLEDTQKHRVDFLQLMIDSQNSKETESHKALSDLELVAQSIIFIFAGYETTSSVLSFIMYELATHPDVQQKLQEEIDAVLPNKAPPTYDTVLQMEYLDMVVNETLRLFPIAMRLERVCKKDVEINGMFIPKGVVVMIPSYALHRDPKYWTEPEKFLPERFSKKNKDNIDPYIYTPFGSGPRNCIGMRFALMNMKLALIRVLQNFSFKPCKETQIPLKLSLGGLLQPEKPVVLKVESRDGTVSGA
T1 sequence (P10635 whole entry): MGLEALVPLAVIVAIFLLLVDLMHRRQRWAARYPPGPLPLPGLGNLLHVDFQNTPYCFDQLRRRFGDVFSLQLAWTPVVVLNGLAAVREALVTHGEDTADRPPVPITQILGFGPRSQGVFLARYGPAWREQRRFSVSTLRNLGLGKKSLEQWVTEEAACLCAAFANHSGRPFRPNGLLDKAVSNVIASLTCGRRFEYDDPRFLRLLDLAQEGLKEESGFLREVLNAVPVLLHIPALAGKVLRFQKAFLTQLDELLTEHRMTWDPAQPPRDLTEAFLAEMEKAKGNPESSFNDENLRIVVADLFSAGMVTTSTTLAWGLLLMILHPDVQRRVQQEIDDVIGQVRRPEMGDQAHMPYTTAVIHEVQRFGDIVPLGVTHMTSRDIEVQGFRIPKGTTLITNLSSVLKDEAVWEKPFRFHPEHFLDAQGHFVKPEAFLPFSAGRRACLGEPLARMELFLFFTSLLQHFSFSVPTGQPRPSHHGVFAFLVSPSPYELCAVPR
Chain of Human immunodeficiency virus type 1 integrase (Q7ZJM1 whole entry): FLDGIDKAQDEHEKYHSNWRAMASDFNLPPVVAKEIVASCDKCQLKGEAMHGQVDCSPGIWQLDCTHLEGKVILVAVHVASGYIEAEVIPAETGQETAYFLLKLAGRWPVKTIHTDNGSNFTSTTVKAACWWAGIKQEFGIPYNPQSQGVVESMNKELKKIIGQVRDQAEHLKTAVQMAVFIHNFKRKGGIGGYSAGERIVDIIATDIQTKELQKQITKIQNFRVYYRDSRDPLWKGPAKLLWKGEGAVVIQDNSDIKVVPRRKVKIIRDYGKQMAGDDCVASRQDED
Chain of Human immunodeficiency virus type 1 integrase (Human immunodeficiency virus 1) (Q7ZJM1 as listed by the source): as the sequence (Q7ZJM1 whole entry) above

As for `O=C(/C=C(\O)c1cc(Cc2ccc(F)cc2F)cn(Cc2ccccc2F)c1=O)C(=O)N[C@@H]1CCC[C@@H]1O` (racemic), the inhibition entry in data set [1] was “inactive”.
For orientation: CC50 means the concentration giving 50% cytotoxicity. One may read the pEC50 as the negative decadic logarithm of the EC50, by convention in mol/L. A lower pEC50 goes with a large EC50. Usually EC90 stands for the point of the concentration-response curve where the effect stands at 90%. Lower therefore signals greater potency. For `O=C(/C=C(\O)c1cc(Cc2ccc(F)cc2F)cn(Cc2ccccc2F)c1=O)C(=O)N[C@@H]1CCC[C@H]1O`, the CC50 in data set [2] stood at 137000 nM. For the same molecule, in data set [3], the pEC50 is 7.37 and the EC90 turned out to be 871 nM.
For orientation: pIC50 means the IC50 on a negative log10 scale, so that one unit is a factor of ten. Molecule `O=C(/C=C(\O)c1cc(Cc2ccc(F)cc2F)cn(Cc2ccccc2F)c1=O)C(=O)N[C@@H]1CCC[C@H]1O` (racemic) showed a pIC50 in data set [4] of 7.32.
Usually half-life stands for the time in which the quantity being followed falls by half. Turning to `O=C(/C=C(\O)c1cc(Cc2ccc(F)cc2F)cn(Cc2ccccc2F)c1=O)C(=O)N[C@H]1CCC[C@@H]1O`, the figures for the Retention_time in [5] and in [15] were 9.1 min and 10.48 min, respectively. Besides, the values for the activity at 50 µM in data set [6] and in [9] were 87% and 100%, respectively. For the same molecule, the results for the activity at 25 µM in [7], in data set [10] and in [12] were 87%, 98% and 97%, respectively. Moreover, the activity at 12.5 µM in data set [8] was found to be 86%; in data set [11] it was 124%; in data set [14] it was 109%. This molecule had a half-life at 50 µM in data set [13] of 2 h. Also, it took 40400 nM to reach half-maximal cytotoxicity in data set [2] (CC50). In data set [3], this molecule showed a pEC50 of 7.60. Besides, the 90% effect concentration (EC90) in data set [3] came to 415 nM.
